Compound activity from PubChem.
Only some compounds are listed: those with a hit (about 3% of all), similar ones and a draw of the others.
TMEM16A act – activates or potentiates the mouse TMEM16A chloride channel; Q8BHY3; HEK293 TMEM16A/YFP-H148Q/I152L, iodide quench fluorescence; stronger effect = lower value; B-score at 10 µM; hit rate 0.3% among 340,000; AID 623877;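 active = fluorescence-ratio B-score plate-corrected deviation score at least 3 library SD below zero, with starting fluorescence score within 5 deviations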;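 also: channel opened by trigger with iodide after compound preincubation; score built on the fluorescence ratio of max minus min over baseline; more negative score means more quench and so TMEM16A activation or potentiation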
Kir21 inh – inhibitors of mouse Kir2.1 inward-rectifier potassium channel; B-score at 10 µM; HEK293-Kir2.1, FluxOR thallium flux fluorescence; stronger effect = lower value; AID 1672; hit rate 0.85% among 310,000; P35561;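 active = fluorescence ratio B-score at or below minus 3 SD of library scores, with starting-brightness B-score within 2 SD, cut at about -4.2 in these data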;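 also: channel flux triggered by added potassium and thallium sulfate stimulus; B-score of peak minus minimum fluorescence over baseline after thallium stimulus; more negative B-score means stronger Kir2.1 block with less thallium influx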
Target sequence (P35561 whole entry, looked up): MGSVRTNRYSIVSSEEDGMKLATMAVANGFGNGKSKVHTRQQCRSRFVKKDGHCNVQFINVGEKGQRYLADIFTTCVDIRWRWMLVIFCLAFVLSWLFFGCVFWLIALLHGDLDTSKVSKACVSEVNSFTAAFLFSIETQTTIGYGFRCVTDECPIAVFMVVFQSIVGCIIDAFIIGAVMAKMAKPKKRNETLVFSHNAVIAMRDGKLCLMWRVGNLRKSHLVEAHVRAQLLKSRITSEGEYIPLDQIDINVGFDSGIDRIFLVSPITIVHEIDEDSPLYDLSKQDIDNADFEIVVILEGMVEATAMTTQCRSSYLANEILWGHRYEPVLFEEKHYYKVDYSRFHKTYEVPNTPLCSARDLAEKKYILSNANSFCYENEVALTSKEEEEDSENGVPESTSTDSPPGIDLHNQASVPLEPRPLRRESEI
DNA FID counter – displaces DNA intercalator in HCV helicase counter-screen | hit rate 0.17% among 290,000 | inhibition, % at 7.9 µM | DNA fluorescent intercalator displacement, fluorescence; in the data active = inhibition above about 37%;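 also: 0% = vehicle and 100% = reference compound; higher means more ethidium bromide displaced from hairpin DNA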
SR-BI DiI inh – mouse SR-BI HDL lipid transfer inhibition; Q61009; ldlA[mSR-BI] CHO cells, DiI-HDL uptake fluorescence, 3 h; inhibition, % at 12.5 µM; hit rate 0.96% among 320,000; AID 488896;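 active = mean replicate inhibition of at least 70% and a set share of replicates each scoring 70 or more; inconclusive = meets just one of the two criteria; inactive = fails both criteria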;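 also: 0% = median of neutral control wells and 100% = median of positive control wells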
SR-BI uptake up – SR-BI HDL lipid transfer activation; CHO ldlA[mSR-BI] cells, DiI-HDL uptake fluorescence, 3 h; 100 = double the neutral-control signal; activation, % at 12.5 µM; hit rate 0.096% among 320,000;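 active = mean replicate activation of at least 60% and every replicate at or above 60%; inconclusive = mean or all-replicate condition met, but not both; inactive = mean below 60% and not all replicates reaching 60%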;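 also: 0% = median plate neutral-control signal and 100% = twice that signal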
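Material: SR-BI-overexpressing, LDLR-lacking CHO cells; schedule: compound exposure 3 h, 37 °C; reagent: DiI-labelled HDL at 10 µg/mL final; technique: bottom-read fluorescence, 550/595 nm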
TMEM16A inh – mouse TMEM16A channel inhibition, primary screen. hit rate 1.2% among 310,000. AID 588511. Q8BHY3. normalized B-score (activity score, 25-100; higher = stronger inhibition) at 10 µM. HEK293 TMEM16A/YFP iodide influx fluorescence, ionomycin;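 active = ratio plate-corrected score three or more library SD toward inhibition, starting fluorescence score within five deviations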;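 also: score derived from kinetic fluorescence span divided by baseline fluorescence per well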
The depositor's hits bear a star.

Results for Cc1ccc(S(=O)(=O)Nc2ccccc2N=Cc2c(F)c(F)c(F)c(F)c2F)cc1 ?
TMEM16A act: inactive; SR-BI DiI inh: 92*; SR-BI uptake up: -92

Results for CCN(CC)CCOc1ccc(/C(=C(/Cl)c2ccccc2)c2ccccc2)cc1 ?
TMEM16A act: inactive; Kir21 inh: 0.61; DNA FID counter: 18; SR-BI DiI inh: -3; SR-BI uptake up: 3; TMEM16A inh: inactive

What do the screens show for `CN(CCCCCCN(C)Cc1ccccc1O)Cc1ccccc1O`?
TMEM16A act: inactive; Kir21 inh: -5.2*; DNA FID counter: 18; SR-BI DiI inh: -40; SR-BI uptake up: 40; TMEM16A inh: inactive

How did C#CCOCCOCCOCCNc1nc(N2CCOCC2)nc(N2CCN(C(=O)CCCCCCCCCCNC(=O)[C@H]([C@@H](C)CC)n3cc(CCCCN=C(N)N)nn3)CC2)n1 do in these assays?
TMEM16A act: inactive; SR-BI DiI inh: inconclusive; SR-BI uptake up: -71; TMEM16A inh: inactive

How did CCc1ccc(/C=C2\SC(=S)N(CCCC(=O)Nc3ccccc3C(=O)O)C2=O)cc1 do in these assays?
TMEM16A act: inactive; Kir21 inh: 1.1; DNA FID counter: -20; SR-BI DiI inh: -23; SR-BI uptake up: 23; TMEM16A inh: 100*

How did C#CCOCCOCCOCCNc1nc(N2CCN(C(=O)CCCCCCCCCCNC(=O)[C@H](CCCCN)n3cc(C[C@@H](C)CC)nn3)CC2)nc(N2CCN(C(=O)CCCCCCCCCCNC(=O)[C@H](CCCN=C(N)N)n3cc(C[C@@H](C)CC)nn3)CC2)n1 do in these assays?
TMEM16A act: -23*; SR-BI DiI inh: 42; SR-BI uptake up: -42; TMEM16A inh: 100*

What do the screens show for `CN(/N=C/c1ccc(O)cc1O)c1ncc(C(F)(F)F)cc1Cl`?
TMEM16A act: inactive; Kir21 inh: -0.61; DNA FID counter: -3; SR-BI DiI inh: 28; SR-BI uptake up: -28; TMEM16A inh: inactive

What do the screens show for `COc1ccc(Nc2cc(C(=O)NCCCN3CCN(C)CC3)c3ccccc3n2)cc1`?
TMEM16A act: inactive; Kir21 inh: 1.4; DNA FID counter: 41*; SR-BI DiI inh: 22; SR-BI uptake up: -22; TMEM16A inh: inactive

How did O=C(O)c1ccc(N=C2c3ccccc3-c3ccccc32)cc1 do in these assays?
TMEM16A act: inactive; SR-BI DiI inh: -8; SR-BI uptake up: 8

Results for COc1cccc(-c2ccc3nnc(SCC(=O)N4CCCC4)n3n2)c1 ?
TMEM16A act: -4.7*; Kir21 inh: 2; SR-BI DiI inh: 5; SR-BI uptake up: -5; TMEM16A inh: inactive

Results for COc1ccc(-c2nc3ccccn3c2Cl)cc1 ?
TMEM16A act: inactive; Kir21 inh: 0.4; DNA FID counter: -19; SR-BI DiI inh: 0; SR-BI uptake up: 0; TMEM16A inh: inactive

Results for O=C(CCCN1C(=O)c2cccnc2C1=O)Nc1ccc(F)cc1Cl ?
Kir21 inh: -1; DNA FID counter: -5; SR-BI DiI inh: -16; SR-BI uptake up: 16; TMEM16A inh: inactive

What do the screens show for `Cc1cccc(-n2ccnc2SCC(=O)c2c(N)n(C3CC3)c(=O)[nH]c2=O)c1C`?
TMEM16A act: inactive; SR-BI DiI inh: -7; SR-BI uptake up: 7

What do the screens show for `CC(C)Cn1c(-c2cccs2)nc2ccccc21`?
TMEM16A act: inactive; Kir21 inh: -4.5*; DNA FID counter: -17; SR-BI DiI inh: -7; SR-BI uptake up: 7; TMEM16A inh: inactive

Results for COc1ccc(C(=O)NC(=S)Nc2ccc(N3CCN(C(C)=O)CC3)cc2)cc1[N+](=O)[O-] ?
TMEM16A act: inactive; Kir21 inh: 0.2; DNA FID counter: -22; TMEM16A inh: inactive

How did Cc1ccc(C)c(NC(=O)CCOc2ccccc2)c1 do in these assays?
TMEM16A act: inactive; Kir21 inh: -2.2; DNA FID counter: -10; SR-BI DiI inh: 8; SR-BI uptake up: -8; TMEM16A inh: inactive

What do the screens show for `CCn1c(CNc2ccc(Cl)cc2)nnc1SCc1ccc(Cl)cc1`?
TMEM16A act: inactive; Kir21 inh: -5*; DNA FID counter: -27; SR-BI DiI inh: 13; SR-BI uptake up: -13; TMEM16A inh: inactive
